# TRPC6 activator = activates the mouse TRPC6 cation channel | B-score at 10 µM | HEK293-TRPC6 membrane potential dye fluorescence; stronger effect = higher value | 310,000 tested, 0.13% active | Q61143;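 active = B-score of the integrated fluorescence ratio above library mean plus 3 SD, and starting fluorescence ratio within library mean plus 5 SD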;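 note: higher score means more depolarization so channel activation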
# Kir21 block = inhibitors of mouse Kir2.1 inward-rectifier potassium channel | HEK293-Kir2.1, FluxOR thallium flux fluorescence; stronger effect = lower value | B-score at 10 µM | 310,000 tested, 0.85% active | AID 1672;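 active = fluorescence ratio B-score at or below minus 3 SD of library scores, with starting-brightness B-score within 2 SD, cut at about -4.2 in these data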;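 note: channel flux triggered by added potassium and thallium sulfate stimulus; B-score of peak minus minimum fluorescence over baseline after thallium stimulus; more negative B-score means stronger Kir2.1 block with less thallium influx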
# TRPC6 inh = inhibitors of mouse TRPC6 channel; 310,000 tested, 1.1% active; AID 2553; HEK293-TRPC6, membrane potential dye, ACh-evoked depolarization; stronger effect = lower value; Q61143; B-score at 10 µM;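 active = B-score under library mean minus 3 SD, initial fluorescence not abnormally high, positive integrated signal ratio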;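 note: B-score derived from integrated fluorescence ratio over the kinetic read; more negative B-score means stronger inhibition of depolarization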
# TRPC4 inh = inhibitors of mouse TRPC4 channel; Q9QUQ5; HEK293 TRPC4beta/mu-opioid, DAMGO-evoked Fluo4 calcium flux; stronger effect = lower value; B-score at 10 µM; 300,000 tested, 0.39% active; AID 2247;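 active = B-score over 3 SD under the library average, no early fluorescence shift, positive overall ratio signal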
#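 Assay system: TRPC4beta/mu-opioid receptor HEK293 cell line; compound dosing: single concentration per test compound; detection: Fluo4 Ca2+ flux fluorescence; evaluation: per-well B score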
# TRPC4 act = opens the mouse TRPC4 cation channel; Q9QUQ5; HEK293 TRPC4beta/mu-opioid, Fluo4 calcium fluorescence; stronger effect = higher value; B-score at 10 µM; 310,000 tested, 0.49% active; AID 2237;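 active = B-score above 5 SD of library B-scores, and initial fluorescence ratio not above library mean plus 5 SD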;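 note: positive B-score marks a calcium rise read as TRPC4 activation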
#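 Material: HEK293 stable line with TRPC4beta plus mu-opioid receptor; technique: Fluo4 calcium-sensitive dye fluorescence, kinetic, 1 Hz baseline; timing: Fluo4 dye loading 45 min at room temperature, 110 s recording; controls: assay buffer as low control, maximal DAMGO as high control; read-out: integrated baseline-normalised fluorescence ratio, converted to per-well B score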
# TRPC4 PAM = allosteric potentiators of mouse TRPC4 channel; HEK293 TRPC4beta/mu-opioid, DAMGO EC20, Fluo-4 Ca2+ flux; stronger effect = higher value; AID 2227; Q9QUQ5; B-score at 10 µM; 310,000 tested, 0.42% active;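 active = B-score of calcium response area above 5 SD of library B-scores, with initial fluorescence ratio within 5 SD of library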
# Hits are given with their value; n = inactive. An excerpt weighted towards active compounds, which were near 2.9% of everything screened.
SMILES,TRPC6 activator,Kir21 block,TRPC6 inh,TRPC4 inh,TRPC4 act,TRPC4 PAM
CC(C)Cn1c(N)c(C(=O)COC(=O)c2ccc([N+](=O)[O-])o2)c(=O)n(C)c1=O,n,n,n,n,n,n
COCC1CCN(C(=O)c2cc(COc3cc(C)c(Cl)c(C)c3)on2)C1 (configuration not stated),n,n,n,n,n,n
O=C(CN1CCCCC1)Nc1ccccc1Oc1ccccc1,n,-5.6,n,-5,n,n
O=C(N/N=C/c1cn(-c2cccs2)nc1-c1ccccc1)c1ccccc1Br,n,n,n,n,n,14
Cc1cc(OCCN2CCCCC2)nc2ccccc12,n,n,n,n,n,17
Cc1cccc(C)c1-n1cccc1/C=C1\SC(=S)N(c2cccc(C(=O)O)c2)C1=O,n,n,n,-7,n,n
Nc1cc(=O)nc(SCC(=O)N2CCN(c3ccccc3)CC2)n1-c1ccc(F)cc1,n,n,n,-6,n,n
CCCCCCCNC(=O)C1(CC2CC(c3ccc(Cl)cc3)=NO2)CCN(C(=O)Cc2ccc(F)cc2)CC1 (configuration not stated),n,n,n,n,n,n
COc1ccc(CSC2=NCCN2)cc1Br,n,n,n,n,n,n
O=C(OCC(=O)N1CCN(C(=O)c2ccco2)CC1)c1ccccc1OCc1ccc(Cl)cc1,n,n,n,n,n,n
Cc1ccc(C(O)(CNCc2ccccc2)c2ccccc2)cc1 (configuration not stated),n,-10.5,n,n,n,n
CCN1CCCC1CNCc1ccc(Cl)cc1Cl (configuration not stated),n,n,n,n,n,29
CN(C)CCCOC(=O)c1sc2ccccc2c1Cl,n,-7.3,n,n,n,n
CC1CCC(C(C)C)C(OC(=O)CSc2nccc(=O)[nH]2)C1 (configuration not stated),n,n,n,n,n,n
C=CCNc1nc(Nc2ccc([N+](=O)[O-])cc2)nc(N2CCCC2)n1,n,n,n,n,n,n
CN1CCC(N(C)S(=O)(=O)c2ccc(NC(=O)COc3ccc(Br)cc3Cl)cc2)CC1,n,n,n,n,n,n
CCOC(=O)c1ccccc1NC(=O)COC(=O)CSC(C)C(=O)Nc1cc(C)on1 (configuration not stated),n,n,n,n,n,n
CC(=O)c1ccc(-n2nnnc2SCC(=O)NC2CCCCC2)cc1,n,n,n,n,n,n
O=S(=O)(c1ccc(Cl)cc1Br)N1CCCCC1,n,n,n,n,n,17
CCC(=O)N1CCN(c2ccccc2NC(=O)COc2ccc(C(C)C)cc2)CC1,n,n,n,n,n,11
CC(NC(=O)C(C)N1CCN(Cc2ccccc2)CC1)c1ccc(F)cc1 (configuration not stated),n,n,n,n,n,n
O=c1c2ccccc2nc(-c2ccc(Cl)c(Cl)c2)n1O,n,n,n,n,n,n
COc1ccc(NC(=O)Cc2nnc(SCC(=O)NC3CCCCC3C)n2C)cc1 (configuration not stated),n,n,n,n,n,n
NCCc1nnc(SCc2ccccc2)o1,n,n,n,n,n,16
S=C(Nc1ccccc1)Nc1cc(Cl)ccc1Oc1ccccc1,n,n,n,-6,n,n
SMILES,TRPC6 activator,Kir21 block,TRPC6 inh,TRPC4 inh,TRPC4 act,TRPC4 PAM
COc1ccc(C(CNC(=O)C(=O)Nc2ccc3c(c2)OCO3)N2CCN(C)CC2)cc1 (configuration not stated),n,n,n,n,n,n
CSCc1ccc(C(=O)N2CCCC(Nc3ccc4c(c3)OCCO4)C2)o1 (configuration not stated),n,n,n,n,n,n
O=C(/C=C/c1ccccc1)n1cnnc1SC/C=C/c1ccccc1,n,-6.9,n,n,n,n
Cc1ccc(C)c(CSc2nnc(CCN)o2)c1,n,n,n,n,81,n
CCOc1ccc(-c2nc(CSCC(=O)NC3CC3)c(C)o2)cc1,n,n,n,n,n,n
CCc1oc(C(=O)OC)cc1CSC(=N)N,n,n,n,n,n,n
CCCOc1ccc(C(=O)NNC(=S)NC(=O)c2ccccc2)cc1,n,n,n,n,167,n
CC(C)C[C@H]1CN=C(Nc2ccccc2)N1CCCC1CCCC1,n,-4.6,n,n,n,n
OC(COc1ccc2ccccc2c1Br)Cn1ccnc1 (configuration not stated),n,n,n,n,n,n
Cc1ccccc1-c1nc(CS(=O)(=O)CC(=O)NCCCN2CC(C)CC(C)C2)c(C)o1 (configuration not stated),n,n,n,n,66,n
